Assay results collected from several papers.
Compare with care: the assays were run in different laboratories.
Target: High affinity nerve growth factor receptor (NTRK1, Homo sapiens, UniProt P04629)

SMILES | effect on | action | technique | tested at | inhibition [%]
CN1CC(Oc2cnc(C#N)cc2-c2ccn3nc(NC(=O)C4CC4)cc3c2)C1 | enzyme activity | inhibitor |  | 1 µM | 5
CNCc1ccc(-c2cc(-c3nc(-c4ccc(S(=O)(=O)C(C)C)cc4)cnc3N)on2)cc1 | enzyme activity | inhibitor |  | 2 µM | 32
CNC(=O)c1cc(Oc2ccc(NC(=O)Nc3ccc(Cl)c(C(F)(F)F)c3)cc2)ccn1 | enzyme activity | inhibitor |  | 10 µM | 98
CN1CCN(CC(=O)Nc2cccc(C(=O)Nc3ccc4[nH]ncc4c3)c2)CC1 | enzyme activity | inhibitor | FRET | 1 µM | 14.1
CCCS(=O)(=O)Nc1ccc(F)c(C(=O)c2c[nH]c3ncc(-c4ccc(Cl)cc4)cc23)c1F | enzyme activity | inhibitor |  | 1 µM | < 10
O=C(Nc1ccc(C(F)(F)F)cc1)Nc1cccc(C(=O)Nc2ccc3[nH]nc(-c4ccccc4)c3c2)c1 | enzyme activity | inhibitor | FRET | 1 µM | 17
CNC(=O)c1cc2c(Oc3ccc(NC(=O)C4(C(=O)Nc5ccc(F)cc5)CC4)cc3)ccnc2cc1OC | enzyme activity | inhibitor | radiometric | 1 µM | 99
O=C(Nc1ccc(C(F)(F)F)cc1)Nc1cccc(C(=O)Nc2ccc3[nH]ncc3c2)c1 | enzyme activity | inhibitor | FRET | 1 µM | 74
Cc1ccc(Nc2nccc(N(C)c3ccc4c(C)n(C)nc4c3)n2)cc1S(N)(=O)=O | enzyme activity | inhibitor |  | 0.3 µM | 16
COc1cc2ncnc(Nc3ccc(Oc4ccccc4)cc3C)c2cc1OC | enzyme activity | inhibitor |  | 1 µM | 9
CCN(CC)CCNC(=O)c1c(C)[nH]c(/C=C2\C(=O)Nc3ccc(F)cc32)c1C | enzyme activity | inhibitor |  | 0.3 µM | 91
O=C(Nc1ccc(OC(F)(F)F)cc1)Nc1cccc(C(=O)Nc2ccc3[nH]ncc3c2)c1 | enzyme activity | inhibitor | FRET | 1 µM | 69.2
CN(C)C1CCN(CC#Cc2nn(C3CCCC3)c3nc(NCc4ccccc4)ncc23)C1 (stereo not drawn) | enzyme activity | inhibitor | FRET | 10 µM | 65
O=C(Nc1cccc(C(=O)Nc2ccc3[nH]ncc3c2)c1)Nc1ccccc1C(F)(F)F | enzyme activity | inhibitor | FRET | 1 µM | 51.3
COc1cc(C)c(Sc2cnc(NC(=O)c3ccc(N4CCN(CCCCCCCNC(=O)COc5cccc6c5C(=O)N(C5CCC(=O)NC5=O)C6=O)CC4)cc3)s2)cc1C(=O)N1CCN(C(C)=O)CC1 (stereo not drawn) | binding |  |  | 1 µM | > 90
